The values below come from article PMC4212002 (Molecular Pharmaceutics, 2014).

The test system of data set [1] is integrin αiibβ3. The following applies: cited from earlier work.
In data set [2] the test system is integrin α5β1. The following applies: cited from earlier work.
The target in data set [3] is integrin αvβ3 (Homo sapiens, UniProt P05106+P06756). The following applies: cited from earlier work.
Data set [4] relates to integrin αvβ3 (U87MG cells). As to conditions: read-out: U87MG IC50; binding to U87MG cells; ref 22 and 23; cited from earlier work.
For data set [5], the system named is integrin αvβ5. As to conditions: cited from earlier work.
Data set [6] relates to U87MG cells. In words: U87MG cell uptake assay. It counts as cell-based, human. As to conditions: for cell uptake (% of added radioactivity): 37 kBq/well, mean ± SD, triplicate. Put shortly: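 U87MG cells were grown in high-glucose DMEM with 10% FBS and 1% pen-strep (37 °C, 5% CO2) and trypsinised at 70–80% confluence. Cells (1 × 10^5/well) attached overnight and were PBS-washed, then exposed to 37 kBq radiotracer per well in medium ± 2 μg/well c(RGDyK) at 37 or 4 °C for 15–120 min. Cells were washed, lysed in 1.0 M NaOH and γ-counted as % added activity. Two experiments, triplicate wells.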

Data set [7] concerns U87MG tumor-bearing mice. In words: Small animal PET imaging quantification. Type of data set: in vivo, mouse. As to conditions: U87MG xenograft mice, within 2 h p.i. Put shortly: (§1)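 Female nude mice carried s.c. U87MG shoulder xenografts of 0.5–1 cm, n = 4 per group. About 3.7 MBq (100 μCi) of radiotracer was given via tail vein, with or without ~330 μg c(RGDyK) coinjected. Mice were scanned on a small-animal PET at 0.5, 1 and 2 h p.i. under isoflurane (5% induction, 2% maintenance in 100% O2). Images were reconstructed by OSEM 2D and regional uptake quantified as %ID/g.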

Data set [8] in a line: Small animal PET imaging quantification. The following applies: mouse, tumor, iv, 3.7 MBq, total radioactivity. Type of data set: in vivo, mouse. Put shortly:
as §1

The subject of data set [9] is U87MG tumor-bearing mice. In words: Biodistribution study. Type of data set: in vivo, mouse. As to conditions: U87MG xenograft nude mice, i.v., 2.5 h p.i., mean ± SD n = 4. In outline: (§2)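 Female athymic nude mice bore s.c. right-shoulder xenografts (~1 × 10^7 U87MG cells in 100 μL PBS, grown 2–3 weeks to 0.5–1 cm). The radiofluorinated peptide (1.85–3.7 MBq) was given via tail vein; mice were killed 0.5–2.5 h p.i. Tissues were weighed and γ-counted and expressed as %ID/g, n = 4 per group. A blocking group was coinjected with 330 μg c(RGDyK) and examined at 2.5 h.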

Data set [10] in a line: Biodistribution study. It counts as in vivo, mouse. The following applies: nude, mouse, iv, total radioactivity. In outline:
as §2

Data set [11] in a line: In vitro stability in PBS buffer. Type of data set: physicochemical. The following applies: 0.01 M PBS pH 7.4, 1 h, room temperature, 3.7–5.55 MBq, radio-HPLC. Put shortly: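 The radiotracer was reconstituted in PBS and sterile-filtered (0.22 μm) before incubation. After incubation, samples were analysed by radio-HPLC. Percent intact peptide was obtained by quantifying the peaks for intact peptide and for degradation products.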

Positions of bridges follow the written chain, without caps; N, C: chain ends. Residues, ends and D or L forms follow the SMILES beside them.

Sequence of integrin αvβ3 (P06756 31-889): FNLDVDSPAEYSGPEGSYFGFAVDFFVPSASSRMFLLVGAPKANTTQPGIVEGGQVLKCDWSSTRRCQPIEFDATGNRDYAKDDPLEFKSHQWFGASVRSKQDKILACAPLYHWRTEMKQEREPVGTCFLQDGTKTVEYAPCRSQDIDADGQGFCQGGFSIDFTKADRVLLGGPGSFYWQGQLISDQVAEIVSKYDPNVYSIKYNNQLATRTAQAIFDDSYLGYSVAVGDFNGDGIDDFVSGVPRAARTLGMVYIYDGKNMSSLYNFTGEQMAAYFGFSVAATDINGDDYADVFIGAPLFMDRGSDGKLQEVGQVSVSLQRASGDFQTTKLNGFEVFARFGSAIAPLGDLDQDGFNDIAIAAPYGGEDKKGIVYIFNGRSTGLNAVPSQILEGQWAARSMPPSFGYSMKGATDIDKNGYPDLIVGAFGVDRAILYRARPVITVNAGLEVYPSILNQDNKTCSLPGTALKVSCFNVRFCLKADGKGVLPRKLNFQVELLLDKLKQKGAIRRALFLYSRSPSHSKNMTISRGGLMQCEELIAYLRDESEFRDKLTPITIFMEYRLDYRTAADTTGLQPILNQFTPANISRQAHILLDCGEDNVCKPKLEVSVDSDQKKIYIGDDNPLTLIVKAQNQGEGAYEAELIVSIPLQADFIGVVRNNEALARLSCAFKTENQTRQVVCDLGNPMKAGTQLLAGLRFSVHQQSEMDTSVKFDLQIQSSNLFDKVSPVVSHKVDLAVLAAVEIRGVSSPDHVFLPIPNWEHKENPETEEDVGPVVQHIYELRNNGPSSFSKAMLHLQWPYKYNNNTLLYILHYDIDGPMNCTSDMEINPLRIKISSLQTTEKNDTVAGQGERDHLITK
Sequence of integrin αvβ3 (P06756 891-992): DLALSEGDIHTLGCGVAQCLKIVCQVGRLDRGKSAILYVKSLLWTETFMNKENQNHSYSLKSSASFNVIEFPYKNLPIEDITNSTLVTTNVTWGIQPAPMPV
Sequence of integrin αvβ3 (P05106 27-718): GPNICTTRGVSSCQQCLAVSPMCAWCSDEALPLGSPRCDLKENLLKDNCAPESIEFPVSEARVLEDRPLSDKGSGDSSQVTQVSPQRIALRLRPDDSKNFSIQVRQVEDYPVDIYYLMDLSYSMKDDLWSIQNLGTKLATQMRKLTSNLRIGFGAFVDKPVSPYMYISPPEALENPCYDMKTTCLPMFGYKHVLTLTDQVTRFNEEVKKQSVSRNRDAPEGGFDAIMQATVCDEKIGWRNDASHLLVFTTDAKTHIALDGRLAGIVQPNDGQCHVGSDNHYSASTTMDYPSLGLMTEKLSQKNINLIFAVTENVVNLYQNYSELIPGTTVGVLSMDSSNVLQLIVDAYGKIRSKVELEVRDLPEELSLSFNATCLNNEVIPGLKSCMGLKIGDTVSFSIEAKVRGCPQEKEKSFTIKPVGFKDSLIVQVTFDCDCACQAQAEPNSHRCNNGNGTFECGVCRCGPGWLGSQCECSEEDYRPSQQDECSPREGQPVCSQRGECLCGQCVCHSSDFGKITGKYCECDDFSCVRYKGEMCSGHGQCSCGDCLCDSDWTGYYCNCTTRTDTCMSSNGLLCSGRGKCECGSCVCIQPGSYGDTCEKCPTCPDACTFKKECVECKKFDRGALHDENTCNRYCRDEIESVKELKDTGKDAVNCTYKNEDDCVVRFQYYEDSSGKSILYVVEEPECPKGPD

Regarding `CSCC[C@@H]1NC(=O)[C@H](CC(=O)O)NC(=O)CNC(=O)[C@H](CCCNC(=N)N)NC(=O)[C@H](C)NC(=O)[C@H](CCC(=O)O)NC(=O)[C@H](CCCNC(=N)N)NC(=O)[C@@H]2CSSC[C@@H]3NC(=O)[C@H](CO)NC(=O)[C@H]([C@@H](C)O)NC(=O)[C@@H]4CCCN4C(=O)[C@H](C)NC(=O)[C@H](Cc4c[nH]c5ccccc45)NC(=O)[C@H](CC(=O)O)NC(=O)CNC(=O)[C@H](CCCNC(=N)N)NC(=O)CNC(=O)[C@H](CCC(N)=O)NC(=O)[C@@H]4CCCN4C(=O)[C@@H](NC(=O)CN)CSSC[C@H](NC(=O)CNC(=O)[C@H](C)NC(=O)[C@H](CC(C)C)NC(=O)[C@H](CSSC[C@@H](C(=O)NCC(N)=O)NC(=O)[C@H]([C@@H](C)O)NC(=O)[C@H](CCCNC(=N)N)NC(=O)[C@@H]4CCCN4C1=O)NC(=O)[C@H](CC(=O)O)NC(=O)[C@H](CO)NC(=O)[C@H](CC(=O)O)NC(=O)[C@H](CCC(N)=O)NC(=O)[C@H](CO)NC3=O)C(=O)N[C@@H](C(C)C)C(=O)N2` [3-4A] (H-GCPQGRGDWAPTSCSQDSDCLAGCVCREARGDMPRTCG-NH2; disulfide 2-24, 14-26, 20-37; C-terminus assumed), the “binding affinity for integrin αiibβ3” value in [1] is reported as “lower affinity”. Besides, the “binding affinity for integrin α5β1” value in data set [2] is reported as “lower affinity”. Besides, the “binding affinity to integrin αvβ3” value in [3] is “high binding affinity”. Moreover, the IC50 (commonly the midpoint of a concentration-inhibition curve) in [4] is 5 ± 2 nM. For the same molecule, the “binding affinity to integrin αvβ5” value in data set [5] was “high binding affinity”.
Turning to `CSCC[C@@H]1NC(=O)[C@H](CC(=O)O)NC(=O)CNC(=O)[C@H](CCCNC(=N)N)NC(=O)[C@H](C)NC(=O)[C@H](CCC(=O)O)NC(=O)[C@H](CCCNC(=N)N)NC(=O)[C@@H]2CSSC[C@@H]3NC(=O)[C@H](CO)NC(=O)[C@H]([C@@H](C)O)NC(=O)[C@@H]4CCCN4C(=O)[C@H](C)NC(=O)[C@H](Cc4c[nH]c5ccccc45)NC(=O)[C@H](CC(=O)O)NC(=O)CNC(=O)[C@H](CCCNC(=N)N)NC(=O)CNC(=O)[C@H](CCC(N)=O)NC(=O)[C@@H]4CCCN4C(=O)[C@@H](NC(=O)CNC(=O)C(C)F)CSSC[C@H](NC(=O)CNC(=O)[C@H](C)NC(=O)[C@H](CC(C)C)NC(=O)[C@H](CSSC[C@@H](C(=O)NCC(N)=O)NC(=O)[C@H]([C@@H](C)O)NC(=O)[C@H](CCCNC(=N)N)NC(=O)[C@@H]4CCCN4C1=O)NC(=O)[C@H](CC(=O)O)NC(=O)[C@H](CO)NC(=O)[C@H](CC(=O)O)NC(=O)[C@H](CCC(N)=O)NC(=O)[C@H](CO)NC3=O)C(=O)N[C@@H](C(C)C)C(=O)N2` (stereo partly shown) [^18F-FP–3-4A], the “accumulation in cells at 37 °C compared to 4 °C” value in data set [6] is on record as 2–3 fold. The “inhibition of cell uptake by excess c(RGDyK)” value in [6] (4 °C, 1 h, 2 μg/well c(RGDyK)) is recorded as 31.82%. The “cell uptake (% of added radioactivity)” value was found to be 0.32 ± 0.02% in data set [6] (4 °C, 15 min); 0.41 ± 0.11% in data set [6] (4 °C, 30 min); 0.44 ± 0.05% in data set [6] (4 °C, 60 min); 0.51 ± 0.04% in [6] (4 °C, 120 min); 0.71 ± 0.07% in data set [6] (37 °C, 15 min); 0.90 ± 0.04% in [6] (37 °C, 30 min). The “cell uptake (% of added radioactivity)” value in data set [6] (37 °C, 60 min) is listed as 1.44 ± 0.04%; in [6] (37 °C, 120 min) it was 1.50 ± 0.07%. In addition, the “in vivo defluorination (bone uptake on PET)” value in [7] is “no observable defluorination”. In addition, in [8], the tissue uptake (usually the share of the injected amount in each gram of the tissue) at 0.5 h came to 3.87 ± 0.66 %ID/g. The liver uptake in data set [9] was found to be 0.29 % ID/g. For the same molecule, the tissue to tissue ratio at 0.5 h came to 5.94 ± 0.94 in [10] (tumor and blood); 0.57 ± 0.19 in data set [10] (tumor and kidney); 5.55 ± 0.63 in data set [10] (tumor and liver); 2.22 ± 0.45 in [10] (tumor and lung); 10.8 ± 1.52 in [10] (tumor and muscle); 12 ± 1.94 in [10] (tumor and pancreas). Moreover, the tissue to tissue ratio at 0.5 h in data set [10] (tumor and spleen) amounted to 4.28 ± 0.4. For the same molecule, the tissue to tissue ratio at 1 h is 4.39 ± 0.82 in data set [10] (tumor and blood); 0.6 ± 0.12 in [10] (tumor and kidney); 5.69 ± 0.88 in [10] (tumor and liver); 1.44 ± 0.31 in data set [10] (tumor and lung); 10.1 ± 1.22 in [10] (tumor and muscle); 6.06 ± 0.54 in data set [10] (tumor and pancreas). In addition, in [10] (tumor and spleen), the tissue to tissue ratio at 1 h amounted to 2.63 ± 0.32. For the same molecule, the tissue to tissue ratio at 2.5 h in data set [10] (tumor and blood) was determined as 3.12 ± 0.55; in data set [10] (tumor and kidney), 0.72 ± 0.15; in [10] (tumor and liver), 3.15 ± 0.74; in data set [10] (tumor and lung), 1.64 ± 0.01; in data set [10] (tumor and muscle) it was 3.47 ± 0.07; in data set [10] (tumor and pancreas), 3.96 ± 1.24. For the same molecule, the tissue to tissue ratio at 2.5 h in [10] (tumor and spleen) came out at 1.83 ± 0.16. Besides, in data set [11], the “intact probe after incubation in PBS” value was “completely intact”.
